Screening results deposited in PubChem BioAssay by several laboratories.
SUMO1-SIM PPI: modulators of SUMO1 protein-protein interactions, primary screen, biochemical, uHTS. hit rate 0.33% among 360,000. SUMO1 binding to a labelled peptide, TR-FRET, 1 h. Small ubiquitin-related modifier 1 (Homo sapiens), P63165. AID 602429, 2012. inhibition, % at 20 µM; in the data active = inhibition above about 37%
Target sequence (P63165 whole entry, looked up): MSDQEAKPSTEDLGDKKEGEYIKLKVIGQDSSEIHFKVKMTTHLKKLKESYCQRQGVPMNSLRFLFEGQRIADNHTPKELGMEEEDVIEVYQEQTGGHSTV
F508del corr: F508del CFTR correction, initial screen, CFBE line, single point; CFBE cells, YFP halide quenching; stimulated with forskolin plus potentiator P3; % fluorescence drop versus neutral controls; activity (quench increase), % at 7.58 µM; hit rate 0.36% among 350,000; AID 720511, 2013;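 active = mean added fluorescence quench of at least 8% versus neutral control, with both replicates also reaching 8%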;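 note: cells transiently co-express mutant CFTR-F508del with the halide-sensitive YFP; corrector assay measuring rescue of mutant channel to the surface after 24 h compound exposure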
LMPTP inh: LMPTP phosphatase inhibitors, primary screen, biochemical, fluorescence intensity, uHTS | AID 651560, 2012 | hit rate 0.22% among 360,000 | Low molecular weight phosphotyrosine protein phosphatase (Homo sapiens), P24666 | recombinant LMPTP-A, OMFP fluorogenic substrate | inhibition, % at 20 µM;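 active = compounds that cut the enzyme signal by at least half of the control window in the single-dose screen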
Target sequence (P24666 whole entry, looked up): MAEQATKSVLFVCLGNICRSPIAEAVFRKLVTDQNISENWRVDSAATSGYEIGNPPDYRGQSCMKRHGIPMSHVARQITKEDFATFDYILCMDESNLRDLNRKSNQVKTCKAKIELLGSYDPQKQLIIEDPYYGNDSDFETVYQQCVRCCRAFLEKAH
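Assay system: LMPTP-A enzyme. Input: 0.625 nM LMPTP-A final. Probe or stimulus: 400 µM OMFP. Compound dosing: single 20 µM dose. Schedule: 50 min dark incubation at room temperature. Detection: fluorescence intensity of OMFP turnover product. Read-out: percent inhibition versus substrate-only and uninhibited controls. Benchmarks: no-enzyme low control, uninhibited high control.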
STEP inh: STEP phosphatase inhibitors, primary screen, biochemical, fluorescence intensity, uHTS. AID 588621, 2011. hit rate 0.25% among 360,000. Tyrosine-protein phosphatase non-receptor type 5 (Homo sapiens), P54829. inhibition, % at 20 µM. recombinant STEP, OMFP fluorogenic substrate;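 active = inhibition at 20 µM, scaled per plate between control wells, above about 37%, limit read from the data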
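System: STEP phosphatase, cell-free reaction; Buffer or medium: Bis-Tris pH 6.0 buffer with DTT, detergent; Incubation: 20 min at room temperature, dark; Measured by: fluorescence, 480/540 nm.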
Scp1 inh: Scp-1 phosphatase inhibitors, primary screen, biochemical, colorimetric, uHTS; Carboxy-terminal domain RNA polymerase II polypeptide A small phosphatase 1 (Homo …; Recombinant Scp1, phosphopeptide, malachite green phosphate absorbance; inhibition, % at 20 µM; hit rate 0.88% among 340,000; AID 493091, 2011;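 active = inhibition above about 50% at 20 µM, limit read from the data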
Target sequence (Q9GZU7 76-261 limits assumed): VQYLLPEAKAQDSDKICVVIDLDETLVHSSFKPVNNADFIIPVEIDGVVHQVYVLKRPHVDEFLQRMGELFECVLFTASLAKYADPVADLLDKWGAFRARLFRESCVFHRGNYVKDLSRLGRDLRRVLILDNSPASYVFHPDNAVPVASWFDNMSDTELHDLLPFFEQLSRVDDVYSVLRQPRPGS
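Test system: SCP-1 phosphatase catalytic domain, residues 76-261 | Compound dosing: One concentration, 20 µM, with 1.0% DMSO | Schedule: 45 min room-temperature reaction, 5 min colour, 30 min stabiliser | Detection: Absorbance at 630 nm | Read-out basis: % inhibition of SCP-1 phosphate liberation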
DNMT1 block: human DNMT1 methyltransferase inhibitors, primary screen, biochemical, molecular beacon, fluorescence, HinP1I cleavage, uHTS; DNA (cytosine-5)-methyltransferase 1 (Homo sapiens), P26358; inhibition (reported as % activation of signal), % at 10 µM; hit rate 0.83% among 360,000; in the data active = inhibition above about 50%
Beacon interf DR: spectral interference with molecular beacon fluorescence, dose response, artefact control for DNMT1 inhibitor project, biochemical, fluorescent molecular beacon; shares compounds with DNMT1 block; spectral interference counter-screen; IC50, µM; 200 tested, under 10 active; AID 602382, 2012; call rule not given here
DNMT1 inh conf: DNMT1 methyltransferase inhibitor retest, confirmation, biochemical, molecular beacon, fluorescence, single concentration. shares compounds with DNMT1 block. DNMT1 molecular beacon HinP1I cleavage. inhibition, % at 10 µM. hit rate 8% among 2,300;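 active = average inhibition of at least 30% in the single-concentration confirmation test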
Beacon interf: shows spectral interference in the DNMT1 beacon assay | shares compounds with DNMT1 block | DNMT1 molecular beacon spectral interference counterscreen, fluorescence 485/520 | activation (fluorescence interference), % at 10 µM | hit rate 1% among 2,300;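 active = activation of at least 30% at 10 µM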;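 note: DNMT1 catalytic domain with a HinP1I cleavage step and a FAM/dabcyl DNA beacon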
Numbers stand for hits; n = inactive; x = no result given. Sampled rows, rich in hits. Any-hit rate of the full collection: about 1.6%.

SMILES	SUMO1-SIM PPI	F508del corr	LMPTP inh	STEP inh	Scp1 inh	DNMT1 block	DNMT1 inh conf	Beacon interf	others
COc1ccc(N2CCN(S(=O)(=O)c3ccc(-c4cnc(C5CC5)o4)cc3)CC2)cc1	n	x	n	n	n	74	n	n
COC(=O)C[C@@H]1C=C[C@H](NC(=O)c2ccccc2)[C@H](CO)O1	x	n	x	x	x	x	x	x
C[C@@H]1CCCCO[C@H](CN(C)Cc2ccncc2)[C@H](C)CN([C@H](C)CO)C(=O)c2cc(NC(=O)Nc3cccc4ccccc34)ccc2O1	x	n	x	x	x	x	x	x
Cc1ccc(-c2cc(C(F)F)nc3sc4c(=O)[nH]cnc4c23)cc1	n	n	n	n	n	61	n	n
COc1ccc(C#Cc2ccc([C@@H]3[C@@H](CO)N4CCCCN(Cc5ccccc5F)C[C@H]34)cc2)cc1	x	n	x	x	x	x	x	x
Cn1cccc1CC(=O)N/N=C/c1cc([N+](=O)[O-])ccc1Cl	n	n	n	n	n	n	x	x
N#C[C@H]1[C@@H](c2ccc(C#Cc3ccccc3F)cc2)[C@@H](CO)N1C(=O)C1CC1	x	n	x	x	x	x	x	x
COc1cccc(C2C(C#N)=C(N)OC3=C2C(=O)CC(c2ccco2)C3)c1OCc1ccc(F)cc1 (stereo not drawn)	n	x	n	n	n	n	x	x
Cc1cnn(-c2cc(N/N=C/c3ccccc3F)ncn2)c1	n	x	n	n	n	56	n	n
COc1cccc(-c2[nH]nc3c2C(c2ccoc2)C(C#N)=C(N)O3)c1 (stereo not drawn)	n	x	n	n	n	67	n	n
Cc1nc2c(=O)[nH]c(=S)[nH]c2[nH]c1=O	55	n	n	n	96	79	n	n
CN(C)CCCN1C(=O)c2cccc3c(Br)ccc(c23)C1=O	n	n	n	n	n	n	x	x
CCCCn1c(NC(=O)CC)c(C#N)c2nc3ccccc3nc21	n	x	n	n	n	73.6	n	n
O=C(c1ccccc1)N1C[C@@H]2[C@H](c3ccccc31)[C@@H](CO)N2C(=O)CN1CCOCC1	x	n	x	x	x	x	x	x
O=C(Nc1cc(Cl)ccc1N1CCOCC1)c1ccncc1	n	n	n	n	n	80.2	n	n
CO[C@H]1CN(C)C(=O)c2cc(NC(=O)C3CCOCC3)ccc2OC[C@@H](C)N(C(C)=O)C[C@H]1C	x	n	x	x	x	x	x	x
CO[C@H]1CN(C)C(=O)c2cc(C#N)ccc2OC[C@@H]2O[C@@H](CC[C@H]2OC)CCN(C)C(=O)[C@H]1C	x	n	x	x	x	x	x	x
CCc1nc(Nc2ccncc2)c2oc3ccccc3c2n1	n	x	n	n	n	51	n	n
NS(=O)(=O)c1ccc(N=Nc2ccc(=O)[nH]c2O)cc1	n	n	n	85.1	85.9	100.1	n	n	Beacon interf DR=n
O=C1Cc2cccc(=O)c(O)c2C(=O)O1	n	n	n	n	x	81	n	n
CCOc1ccc(NC(=S)NC(=O)/C=C/c2ccco2)cc1	n	n	n	n	n	n	x	x
C[C@H]1CN([C@@H](C)CO)C(=O)c2cc(NS(=O)(=O)c3cccs3)ccc2O[C@@H]1CN(C)C(=O)Nc1ccc(F)cc1	x	n	x	x	x	x	x	x
CCCC(=O)c1ccc(OCc2cn(CC(=O)c3ccc(O)cc3)nn2)cc1	n	n	n	n	n	52	n	n
O=C1/C(=C\c2ccco2)SC(=S)N1c1ccccc1	n	x	n	n	n	n	x	x
O=C(CSc1nnc(SCc2ccccc2)s1)N/N=C/C=C/c1ccco1	n	x	n	n	83.5	97.9	n	n
SMILES	SUMO1-SIM PPI	F508del corr	LMPTP inh	STEP inh	Scp1 inh	DNMT1 block	DNMT1 inh conf	Beacon interf	others
NC(=O)CC(NC(=O)Cc1ccc(Cl)cc1)c1ccc(N2CCC(Cc3ccccc3)CC2)c([N+](=O)[O-])c1 (stereo not drawn)	n	n	n	n	n	71.2	n	n
C[C@H](CO)N1C[C@H](C)[C@@H](CN(C)C(=O)Nc2cc(F)ccc2F)Oc2cc(-c3cccc(F)c3)ccc2S1(=O)=O	x	n	x	x	x	x	x	x
COc1ccc(O)c(/C=N/NC(=S)Nc2cccc(S(=O)(=O)N(C)C)c2)c1	n	x	n	n	n	n	x	x
O=C(Cc1cccs1)N/N=C/C=C/c1ccco1	n	x	n	n	n	66.2	n	n
CCCN1[C@@H]2c3ccc(C4=CCCCC4)c(=O)n3C[C@H]1[C@H](CO)[C@H]2C(=O)NCC	x	n	x	x	x	x	x	x
CSCCC(NC(=O)COc1ccccc1)C(=O)N(C)Cc1c(F)cccc1Cl (stereo not drawn)	n	n	n	n	x	82.8	n	n
O=C(NCc1cc(C(F)(F)F)ccc1Cl)c1cccc2c1C(=O)c1ccc(N3CCOCC3)cc1S2(=O)=O	n	n	n	n	n	62	n	n
COc1ccc(CNC(=O)C2CC(c3ccccc3C(F)(F)F)=NO2)cc1 (stereo not drawn)	n	n	n	n	n	72.0	n	n
COc1ccc(-c2cc3ccccc3oc2=O)cc1NC(=O)c1ccc(Br)o1	n	x	n	n	n	85.2	n	n
C[C@H](CO)N1C[C@H](C)[C@H](CN(C)Cc2ccc(Oc3ccccc3)cc2)Oc2ccc(NS(C)(=O)=O)cc2CC1=O	x	n	x	x	x	x	x	x
O=C(Cc1ccccn1)N[C@H]1CC[C@@H](CCn2cc(-c3cccnc3)nn2)O[C@H]1CO	x	n	x	x	x	x	x	x
Cc1ccc2nc(/C(C#N)=C\c3ccc(Oc4ccc([N+](=O)[O-])cn4)cc3)[nH]c2c1	n	x	n	n	n	54	n	n
O=C1CN(S(=O)(=O)Cc2ccccc2)C[C@H]2[C@@H](c3ccc(C#CCC4CCCC4)cc3)[C@@H](CO)N12	x	n	x	x	x	x	x	x
